This note sets out measurements from ChEMBL document CHEMBL1212759, “Antifungal activity of colistin against mucorales species in vitro and in a murine model of Rhizopus oryzae pulmonary infection” (Antimicrob Agents Chemother, 2010).

Test [1] relates to Mucor circinelloides. In words: Antimicrobial activity against Mucor circinelloides isolate 4480 after 24 hrs in RMPI 1640 medium by broth microdilution method. It is filed as functional, organism-based. The method in brief:
(§1)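 Colistin was serially diluted from 64 to 0.06 μg/ml in RPMI 1640 with glucamine and without bicarbonate. Fresh spores from 48–72 h YAG plates were added at 0.5 × 10^4 to 4 × 10^4 cells/ml. Plates were incubated 24 h at 37°C. MIC was read visually as the lowest concentration giving 100% growth inhibition.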

The test system of another test is Rhizopus homothallicus. In words: Antimicrobial activity against Rhizopus homothallicus isolate 5910 after 24 hrs in RMPI 1640 medium by broth microdilution method. It is filed as functional. The method in brief:
as §1

Test [2] has as its system Cunninghamella bertholletiae. In words: Antimicrobial activity against Cunninghamella bertholletiae isolate 6694 after 24 hrs in yeast nitrogen base complete medium by broth microdilution method. It is filed as functional, organism-based. The method in brief: (§2)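 Broth microdilution in YNB complete medium with colistin at 128 to 0.12 μg/ml. Freshly collected spores were inoculated at 0.5 × 10^4 to 4 × 10^4 cells/ml and incubated 24 h at 37°C. MIC was read visually as the lowest concentration with complete (100%) growth inhibition.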

Test [3] relates to Mucor circinelloides. In words: Antimicrobial activity against Mucor circinelloides isolate 4030 after 24 hrs in yeast nitrogen base complete medium by broth microdilution method. It is filed as functional, organism-based. A digest of the protocol:
as §2

The next test concerns Rhizopus arrhizus. In words: Antimicrobial activity against Rhizopus oryzae isolate 3140 after 24 hrs in yeast nitrogen base complete medium by broth microdilution method. It is filed as functional, organism-based. A digest of the protocol:
as §2

With COLISTIN, the MFC was 32 µg/mL with Mucor circinelloides [1]; 32 µg/mL in the test with Rhizopus homothallicus; > 128 µg/mL in test [2]; > 128 µg/mL in the test on Mucor circinelloides [3]; > 128 µg/mL with Rhizopus arrhizus. Besides, the MIC in the test with Mucor circinelloides [1] turned out to be 16 µg/mL; with Rhizopus homothallicus, 32 µg/mL; in test [2], 128 µg/mL; against Mucor circinelloides [3], 128 µg/mL; in the test on Rhizopus arrhizus, 128 µg/mL.
